# From PMC5590101 (Journal of medicinal chemistry, 2016)
# Entries after “also recorded” stand apart in the source; their conditions may differ. Read-outs that look alike come from different tables or passages of the source.
# Tests used:
# [1] = target: Bovine brain tubulin (Bos taurus, UniProt P81947+Q6B856); assay: Inhibition of tubulin assembly; format: biochemical; settings: for fold more potent than (±)-1·HCl, tubulin assembly: relative to lead (±)-1·HCl
# [2] = tested on: MDA-MB-435 cells; assay: SRB antiproliferative assay, MDA-MB-435; format: cell-based; settings: for IC50: Homo sapiens, MDA-MB-435, read-out: IC50 ± SD MDA-MB-435; for fold lower antiproliferative potency than 3: MDA-MB-435, relative to compound 3; for fold more potent than (±)-1·HCl, antiproliferative activity (MDA-MB-435): relative to lead (±)-1·HCl
# [3] = tested on: microtubules in A-10 cells; assay: Microtubule depolymerization in A-10 cells; format: cell-based, rat; settings: for fold lower microtubule depolymerizing potency than 3: relative to compound 3; for microtubule depolymerization activity: tested up to 10 µM; for fold more potent than (±)-1·HCl, microtubule depolymerizing effects: relative to lead (±)-1·HCl
# [4] = tested on: HeLa cells; assay: Cell cycle distribution by flow cytometry; format: cell-based; settings: 18 h, five-times the IC50
# [5] = tested on: NCI/ADR-RES; settings: NCI panel, ovarian cancer; cited from earlier work
# [6] = tested on: MOLT-4; settings: NCI panel, leukemia; cited from earlier work
# [7] = tested on: SK-MEL-5; settings: NCI panel, melanoma; cited from earlier work
# [8] = tested on: HeLa WTβIII; settings: IC50 HeLa WTβIII / IC50 HeLa; results previously published; cited from earlier work
# [9] = tested on: OVCAR-8; settings: NCI panel, ovarian cancer; cited from earlier work
# [10] = tested on: HCC-2998; settings: NCI panel, colon cancer; cited from earlier work
# [11] = tested on: LOX IMVI; settings: NCI panel, melanoma; cited from earlier work
# [12] = tested on: BT-549; settings: NCI panel, breast cancer; cited from earlier work
# [13] = tested on: NCI-H522; settings: NCI panel, NSCLC; cited from earlier work
# [14] = tested on: NCI-H23; settings: NCI panel, NSCLC; cited from earlier work
# [15] = tested on: SN12C; settings: NCI panel, renal cancer; cited from earlier work
# [16] = tested on: 786–0; settings: NCI panel, renal cancer; cited from earlier work
# [17] = tested on: HCT-15; settings: NCI panel, colon cancer; cited from earlier work
# [18] = tested on: MCF7; settings: NCI panel, breast cancer; cited from earlier work
# [19] = tested on: SR; settings: NCI panel, leukemia; cited from earlier work
# [20] = tested on: SK-OV-3 MDR1-M6/6; settings: IC50 MDR1-M6/6 / IC50 SK-OV-3; results previously published; cited from earlier work
# [21] = tested on: HCT-116; settings: NCI panel, colon cancer; cited from earlier work
# [22] = tested on: SF-268; settings: NCI panel, CNS cancer; cited from earlier work
# [23] = tested on: MDA-MB-468; settings: NCI panel, breast cancer; cited from earlier work
# [24] = tested on: HS 578T; settings: NCI panel, breast cancer; cited from earlier work
# [25] = tested on: NCI-H460; settings: NCI panel, NSCLC; cited from earlier work
# [26] = tested on: CCRF-CEM; settings: NCI panel, leukemia; cited from earlier work
# [27] = tested on: KM12; settings: NCI panel, colon cancer; cited from earlier work
# [28] = tested on: RXF 393; settings: NCI panel, renal cancer; cited from earlier work
# [29] = tested on: UO-31; settings: NCI panel, renal cancer; cited from earlier work
# [30] = tested on: M14; settings: NCI panel, melanoma; cited from earlier work
# [31] = tested on: TK10; settings: NCI panel, renal cancer; cited from earlier work
# [32] = tested on: MDA-MB-435; settings: NCI panel, melanoma; cited from earlier work
# [33] = tested on: ACHN; settings: NCI panel, renal cancer; cited from earlier work
# [34] = tested on: SF-295; settings: NCI panel, CNS cancer; cited from earlier work
# [35] = tested on: OVCAR-5; settings: NCI panel, ovarian cancer; cited from earlier work
# [36] = tested on: HOP-92; settings: NCI panel, NSCLC; cited from earlier work
# [37] = tested on: microtubules in A-10 cells; settings: read-out: EC50 for microtubule depolymerization in A-10 cells; results previously published; cited from earlier work
# [38] = tested on: OVCAR-4; settings: NCI panel, ovarian cancer; cited from earlier work
# [39] = tested on: IGROVI; settings: NCI panel, ovarian cancer; cited from earlier work
# [40] = tested on: HT29; settings: NCI panel, colon cancer; cited from earlier work
# [41] = tested on: A498; settings: NCI panel, renal cancer; cited from earlier work
# [42] = tested on: DU-145; settings: NCI panel, prostate cancer; cited from earlier work
# [43] = tested on: PC-3; settings: NCI panel, prostate cancer; cited from earlier work
# [44] = tested on: COLO 205; settings: NCI panel, colon cancer; cited from earlier work
# [45] = tested on: HL-60(TB); settings: NCI panel, leukemia; cited from earlier work
# [46] = tested on: HeLa; settings: read-out: IC50 ± SD HeLa; parental line; results previously published; cited from earlier work
# [47] = tested on: EKVX; settings: NCI panel, NSCLC; cited from earlier work
# [48] = tested on: SK-OV-3; settings: read-out: IC50 ± SD SK-OV-3; parental line; results previously published; cited from earlier work
# [49] = tested on: NCI-H226; settings: NCI panel, NSCLC; cited from earlier work
# [50] = tested on: K-562; settings: NCI panel, leukemia; cited from earlier work
# [51] = tested on: U251; settings: NCI panel, CNS cancer; cited from earlier work
# [52] = tested on: NCI-H322M; settings: NCI panel, NSCLC; cited from earlier work
# [53] = tested on: A549/ATCC; settings: NCI panel, NSCLC; cited from earlier work
# [54] = tested on: SK-MEL-28; settings: NCI panel, melanoma; cited from earlier work
# [55] = tested on: MDA-MB-435 cells; settings: read-out: IC50 ± SD MDA-MB-435; results previously published; cited from earlier work
# [56] = tested on: SF-539; settings: NCI panel, CNS cancer; cited from earlier work
# [57] = tested on: RPMI-8226; settings: NCI panel, leukemia; cited from earlier work
# [58] = tested on: HOP-62; settings: NCI panel, NSCLC; cited from earlier work
# [59] = tested on: OVCAR-3; settings: NCI panel, ovarian cancer; cited from earlier work
# [60] = tested on: SK-OV-3; settings: NCI panel, ovarian cancer; cited from earlier work
# [61] = tested on: MDA-MB-231/ATCC; settings: NCI panel, breast cancer; cited from earlier work
# [62] = tested on: SNB-75; settings: NCI panel, CNS cancer; cited from earlier work
# [63] = tested on: SNB-19; settings: NCI panel, CNS cancer; cited from earlier work
# [64] = tested on: SK-OV-3; assay: SRB antiproliferative assay, SK-OV-3; format: cell-based; settings: SK-OV-3 and SK-OV-3 MDR1-M6/6 cell lines
# [65] = tested on: HeLa; assay: SRB antiproliferative assay, HeLa; format: cell-based
# [66] = tested on: NCI 60-cell line panel; assay: NCI cancer cell line panel; format: cell-based
# [67] = tested on: MDA-MB-435 xenografts; assay: MDA-MB-435 flank xenograft model; format: in vivo, nude mice; settings: ip, 60 mg/kg days 0 and 2, 50 mg/kg day 8; vs untreated control
# Method in brief: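 Nude mice bilaterally implanted sc in the flank with MDA-MB-435 tumour fragments; dosing began once tumours reached ~200 mm3. Test compound was given ip in PBS containing <5% (v/v) 50:50 Cremophor/DMSO. […] Tumour volumes and body weights were recorded 2–3 times weekly. Final volumes were compared with untreated controls by one-way ANOVA with Dunnett's test.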
# [68] = tested on: IGROVI; assay: NCI panel growth inhibition, IGROVI; format: cell-based
# [69] = tested on: HeLa WTβIII; assay: SRB antiproliferative assay, βIII-tubulin expressing HeLa WTβIII; format: cell-based; settings: Homo sapiens, read-out: IC50 ± SD HeLa WTβIII
# Chain of Bovine brain tubulin (Q6B856 whole entry): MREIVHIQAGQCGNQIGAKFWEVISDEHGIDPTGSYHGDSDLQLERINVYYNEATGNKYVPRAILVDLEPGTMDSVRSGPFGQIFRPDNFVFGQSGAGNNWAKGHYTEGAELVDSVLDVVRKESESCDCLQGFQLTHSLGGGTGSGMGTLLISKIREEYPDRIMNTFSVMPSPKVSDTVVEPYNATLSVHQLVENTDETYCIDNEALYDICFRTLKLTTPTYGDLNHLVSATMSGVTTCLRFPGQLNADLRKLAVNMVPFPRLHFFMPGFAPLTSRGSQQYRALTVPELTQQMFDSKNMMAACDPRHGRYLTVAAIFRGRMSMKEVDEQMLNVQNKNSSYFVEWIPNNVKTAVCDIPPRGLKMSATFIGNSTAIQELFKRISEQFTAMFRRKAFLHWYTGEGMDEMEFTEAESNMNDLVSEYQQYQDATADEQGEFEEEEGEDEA
# Chain of Bovine brain tubulin (P81947 whole entry): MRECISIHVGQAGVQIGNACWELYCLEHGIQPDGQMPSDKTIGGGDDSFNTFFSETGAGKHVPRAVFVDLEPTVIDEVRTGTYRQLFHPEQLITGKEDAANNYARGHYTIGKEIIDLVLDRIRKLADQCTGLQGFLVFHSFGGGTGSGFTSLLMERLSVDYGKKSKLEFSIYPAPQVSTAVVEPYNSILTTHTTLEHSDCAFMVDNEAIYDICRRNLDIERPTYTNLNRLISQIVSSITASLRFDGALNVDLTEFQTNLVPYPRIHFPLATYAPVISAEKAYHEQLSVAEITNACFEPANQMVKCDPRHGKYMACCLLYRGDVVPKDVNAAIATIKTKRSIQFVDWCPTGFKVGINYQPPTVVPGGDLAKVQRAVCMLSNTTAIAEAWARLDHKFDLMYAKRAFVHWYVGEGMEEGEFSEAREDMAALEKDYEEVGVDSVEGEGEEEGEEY
smiles,measurement,setting,value
"CCCN(c1ccc(OC)cc1)c1ncnc2occ(C)c12 [Compound 6, N-(4-Methoxyphenyl)-5-methyl-N-propylfuro[2,3-d]pyrimidin-4-amine]","fold more potent than (±)-1·HCl, tubulin assembly",[1],about 2 fold
same,IC50,[2],27.3 ± 4.5 nM
"CCc1ccc(N(C)c2ncnc3occ(C)c23)cc1 [Compound 8, N-Methyl-N-(4-ethylphenyl)-5-methylfuro[2,3-d]pyrimidin-4-amine]",fold lower microtubule depolymerizing potency than 3,[3],30 fold
same,IC50,[2],183 ± 13 nM
same,fold lower antiproliferative potency than 3,[2],43 fold
"COc1ccc(/C=C\c2cc(OC)c(OC)c(OC)c2)cc1O [CA-4, combretastatin A-4]",accumulation of cells in G2/M,[4],significant accumulation of cells in G2/M
"COc1ccc(Nc2ncnc3occ(C)c23)cc1 [Compound 2, N-(4-Methoxyphenyl)-5-methylfuro[2,3-d]pyrimidin-4-amine]",microtubule depolymerization activity,[3],inactive; also recorded: essentially devoid of activity
"COc1ccc(N(C)c2nc(C)nc3c2CC(C)C3)cc1.Cl (racemic) [(±)-1·HCl, N-(4-methoxyphenyl)-N,2,6-trimethyl-6,7-dihydro-5H-cyclo-penta[d]-pyrimidin-4-aminium chloride]",GI50,[5],< 10 nM
same,GI50,[6],31.8 nM
same,GI50,[7],< 10 nM
same,Rr (relative resistance),[8],0.6
same,GI50,[9],32.8 nM
same,GI50,[10],24 nM
same,GI50,[11],22.7 nM
same,GI50,[12],21.9 nM
same,GI50,[13],< 10 nM
same,GI50,[14],16.4 nM
same,GI50,[15],31.8 nM
same,GI50,[16],34.8 nM
same,GI50,[17],< 10 nM
same,GI50,[18],< 10 nM
same,GI50,[19],< 10 nM
same,Rr (relative resistance),[20],1.2
same,GI50,[21],15.1 nM
same,GI50,[22],15.2 nM
same,GI50,[23],< 10 nM
same,GI50,[24],< 10 nM
same,GI50,[25],23.4 nM
same,GI50,[26],16.3 nM
same,GI50,[27],< 10 nM
same,GI50,[28],< 10 nM
same,GI50,[29],13.4 nM
same,GI50,[30],10.2 nM
same,GI50,[31],292 nM
same,GI50,[32],< 10 nM
same,GI50,[33],14.6 nM
same,GI50,[34],< 10 nM
same,GI50,[35],38.5 nM
same,GI50,[36],55.4 nM
same,EC50,[37],56 nM
same,GI50,[38],26.8 nM
same,GI50,[39],11 nM
same,GI50,[40],11.8 nM
same,GI50,[41],< 10 nM
same,GI50,[42],21.4 nM
same,GI50,[43],14.6 nM
same,GI50,[44],18.3 nM
same,GI50,[45],< 10 nM
same,IC50,[46],37.3 ± 4.1 nM
same,GI50,[47],19.6 nM
same,IC50,[48],38.6 ± 3.1 nM
same,GI50,[49],31.5 nM
same,GI50,[50],< 10 nM
same,GI50,[51],12.5 nM
same,GI50,[52],59 nM
same,GI50,[53],24.4 nM
same,GI50,[54],< 10 nM
same,IC50,[55],17 ± 0.7 nM
same,GI50,[56],11.4 nM
same,GI50,[57],15.7 nM
same,GI50,[58],19.4 nM
same,GI50,[59],< 10 nM
same,GI50,[60],27.5 nM
same,GI50,[61],24.6 nM
same,GI50,[62],< 10 nM
same,GI50,[63],36.9 nM
"COc1ccc(N(C)c2ncnc3occ(C)c23)cc1 [Compound 3, N-(4-Methoxyphenyl)-N,5-dimethylfuro[2,3-d]pyrimidin-4-amine]","fold more potent than (±)-1·HCl, microtubule depolymerizing effects",[3],2.3 fold
same,accumulation of cells in G2/M,[4],significant accumulation of cells in G2/M
same,fold higher potency than (±)-1·HCl,[64],5 fold
same,fold better activity than (±)-1·HCl,[65]; HeLa and HeLa WT βIII cell lines,4 fold
same,GI50,[66],< 10 nM
same,antitumor effect (tumor growth),[67],statistically significant antitumor effects; also recorded: statistically significant inhibition of tumor growth; also recorded: significantly inhibited tumor growth
same,GI50,[68],< 10 nM
same,IC50,[2],4.3 ± 0.3 nM
same,"fold more potent than (±)-1·HCl, antiproliferative activity (MDA-MB-435)",[2],about 4 fold
"CCN(c1ccc(OC)cc1)c1ncnc2occ(C)c12 [Compound 4, N-Ethyl-N-(4-methoxyphenyl)-5-methylfuro[2,3-d]pyrimidin-4-amine]",fold lower microtubule depolymerizing potency than 3,[3],2 fold
same,"fold more potent than (±)-1·HCl, microtubule depolymerizing effects",[3],equipotent
same,accumulation of cells in G2/M,[4],significant accumulation of cells in G2/M
same,"fold more potent than (±)-1·HCl, tubulin assembly",[1],about 2 fold
same,IC50,[2],8.1 ± 0.5 nM
same,"fold more potent than (±)-1·HCl, antiproliferative activity (MDA-MB-435)",[2],1.4–2.1 fold
"COc1ccc(N(c2ncnc3occ(C)c23)C(C)C)cc1 [Compound 5, N-Isopropyl-N-(4-methoxyphenyl)-5-methylfuro[2,3-d]pyrimidin-4-amine]",microtubule depolymerization activity,[3],ineffective
same,IC50,[2],504 ± 28 nM
same,fold less potent (IC50) than 4,"[2]; antiproliferative, relative to N-Et analogue 4",60 fold
"CCCCN(c1ccc(OC)cc1)c1ncnc2occ(C)c12 [Compound 7, N-Butyl-N-(4-methoxyphenyl)-5-methylfuro[2,3-d]pyrimidin-4-amine]","fold more potent than (±)-1·HCl, tubulin assembly",[1],about 2 fold
same,IC50,[2],100 ± 6.5 nM
CC(=O)O[C@H]1C(=O)[C@@]2(C)[C@H]([C@H](OC(=O)c3ccccc3)[C@]3(O)C[C@H](OC(=O)[C@H](O)[C@@H](NC(=O)c4ccccc4)c4ccccc4)C(C)=C1C3(C)C)[C@]1(OC(C)=O)CO[C@@H]1C[C@@H]2O [paclitaxel],IC50,"[65]; Homo sapiens, HeLa, read-out: IC50 ± SD HeLa",2.8 ± 0.36 nM
same,IC50,[69],24 ± 3 nM
"CSc1ccc(N(C)c2ncnc3occ(C)c23)cc1 [Compound 9, N,5-Dimethyl-N-(4-(methylthio)phenyl)furo[2,3-d]pyrimidin-4-amine]",fold lower microtubule depolymerizing potency than 3,[3],2 fold
same,"fold more potent than (±)-1·HCl, microtubule depolymerizing effects",[3],equipotent
same,"fold better than 3, tubulin assembly IC50",[1]; relative to compound 3,3 fold
same,IC50,[2],12.3 ± 0.9 nM
same,fold lower antiproliferative potency than 3,[2],3 fold
same,"fold more potent than (±)-1·HCl, antiproliferative activity (MDA-MB-435)",[2],1.4–2.1 fold
